eIF4E-4G inh = eIF4E–eIF4G protein interaction inhibitors, primary screen, biochemical, uHTS, TR-FRET, eIF4GI fragment; Eukaryotic translation initiation factor 4E (Mus musculus) + Eukaryotic translation …; TR-FRET eIF4E-eIF4GI(517-606) binding, 2 h; inhibition, % at 21.7 µM; 220,000 tested, 0.37% active; AID 782, 2007;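 note: 0% = full FRET control wells and 100% = background wells lacking eIF4GI fragment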
RBBP9 inh = human RBBP9 inhibitors, primary screen, biochemical, fluorescence polarization, FP-Rh probe, HTS; inhibition, % at 7.94 µM; recombinant RBBP9; AID 1515, 2009; 220,000 tested, 0.2% active;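 active = inhibition above the campaign mean of all tested compounds plus 3 SD, cut at about 14% in these data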;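 note: plate controls were DMSO wells with RBBP9 for no effect and wells lacking RBBP9 protein for full effect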
Target sequence (O75884 whole entry, looked up): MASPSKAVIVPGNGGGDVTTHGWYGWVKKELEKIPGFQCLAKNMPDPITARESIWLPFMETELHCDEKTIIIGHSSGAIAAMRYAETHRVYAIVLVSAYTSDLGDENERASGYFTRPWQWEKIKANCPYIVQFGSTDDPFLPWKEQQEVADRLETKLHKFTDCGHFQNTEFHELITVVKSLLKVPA
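Controls: DMSO-treated enzyme wells and wells lacking RBBP9 | Material: RBBP9 protein | Technique: Fluorescence polarization | Replication: Single well per compound, no replicates | Buffer or medium: Tris-NaCl-Pluronic buffer, pH 8.0 | Timing: 30 min compound preincubation, 45 min probe labeling, 25 °C | Read-out basis: Percent inhibition from mP, scaled between DMSO and no-protein wells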
NCF1 inh = p47phox/p22phox peptide binding inhibitors, primary screen, biochemical, uHTS, NADPH oxidase regulatory subunit; Neutrophil cytosol factor 1 (Homo sapiens), P14598; fluorescence polarization, 2 h; inhibition, % at 24.7 µM; 220,000 tested, 0.53% active; AID 1274, 2008;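 note: 0% = p47phox with labelled peptide and 100% = labelled peptide alone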
Wee1 degr inh = Wee1 degradation inhibitors, primary screen, cell-based, HeLa, Wee1K328M-luciferase, luminescence; 220,000 tested, 1.2% active; reporter increase, % at 5 µM; HeLa Luc-Wee1K328M stability; 100% = proteasome inhibitor MG132 effect; Wee1-like protein kinase (Homo sapiens), P30291;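 active = activation above the mean of all tested compounds plus 3 SD, set per screening run, cut at about 8.8% in these data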;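 note: cells exposed to compound for 20 h before luminescence read; 0% = DMSO alone and 100% = MG132 at 30 µM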
14-3-3 Bad inh = inhibitors of 14-3-3 zeta/Bad binding, primary screen, biochemical, TR-FRET, bovine 14-3-3 zeta; inhibition, % at 21.7 µM; 220,000 tested, 0.71% active; AID 781, 2007; TR-FRET 14-3-3zeta/Dy647-pBad peptide displacement, 1 h; 14-3-3 protein zeta/delta (Bos taurus), P63103;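 active = inhibition above about 70%, limit read from the data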;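 note: 0% = full 14-3-3 plus peptide FRET controls and 100% = background without 14-3-3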
Target sequence (P63103 whole entry, looked up): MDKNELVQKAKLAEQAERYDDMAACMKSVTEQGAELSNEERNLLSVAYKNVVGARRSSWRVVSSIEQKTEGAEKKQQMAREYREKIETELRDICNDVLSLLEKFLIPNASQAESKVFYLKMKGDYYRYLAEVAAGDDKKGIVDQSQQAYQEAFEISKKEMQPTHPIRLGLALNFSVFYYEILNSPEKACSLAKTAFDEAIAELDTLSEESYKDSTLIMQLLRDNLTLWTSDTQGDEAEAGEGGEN
Numbers without * were called inactive; · = not tested or not shown; [ ] = another dose, or the depositor's remark. Shown are actives, neighbours in structure and some others; about 2.8% of the full set was active somewhere.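 Rule for the calls, unless noted: active = inhibition above about 30% (limit read from the data); inactive = the rest.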

SMILES	eIF4E-4G inh	RBBP9 inh	NCF1 inh	Wee1 degr inh	14-3-3 Bad inh
CSc1cccc(NC(=O)Nc2ccccc2C(N)=O)c1	-6.7	-6.0	-0.4	3.1	1.6
O=C(CC1Nc2ccccc2NC1=O)c1ccccc1 (stereo unspecified)	-7.2	-2.5	-66.3	8.4	-15.7
COc1ccc2nc(NC(=O)CSc3nc(C)cc(=O)[nH]3)sc2c1	1.7	0.1	-14.4	-1.4	-0.9
CCNC(=S)N1CCC(n2cnc3ccccc32)CC1	1.5	-4.7	-1.0	4.1	-13.5
Cc1ccc(C(=O)n2nc(-c3ccccc3)nc2NCc2ccco2)cc1	-6.1	-13.6	-14.4	3.3	-1.4
Cc1cc(N)n2ncc(-c3cccc(Br)c3)c2n1	10.4	0.7	-26.3	4.8	1.3
COCCN(C(=O)C(=O)NC1CCCC1)C(C(=O)NC1CCCC1)c1ccccc1F (stereo unspecified)	-0.5	-6.4	-5.0	2.0	-3.6
Cn1c(Cc2ccccc2)nnc1SCC(=O)N1CCOCC1	2.4	-9.3	83.4*	0.1	11.8
CCOC(=O)c1sc(N)nc1C(C)(C)C	7.4	1.5	-11.1	-2.7	74.1*
Cc1ccc(-n2c(SCC(=O)Nc3cccc(S(N)(=O)=O)c3)nc3ccccc32)cc1	0.6	-19.3	-38.7	0.6	-14.5
CCC(=O)Nc1ccc2ccccc2c1	18.1	-6.9	-11.3	-1.3	-2.5
Cc1ccc(C)c(S(=O)(=O)N2CCN(CC(=O)N3CCc4ccccc4C3)CC2)c1	10.8	-5.1	3.6	-0.1	86.2*[fluorescence artefact?]
N#CC(C#N)=c1ccc2c(c1)NC1(CCCCC1)N=2	-9.3	-3.8	132.5*	2.4	-40.6
Cc1cccc(Nc2nnc(-c3ccc(N4CCOCC4)c([N+](=O)[O-])c3)c3ccccc23)c1	-3.0	-12.3	-2.4	0.4	-4.1
CC12CN3CCN(CC(C3)/C1=N/N=C/c1cccc([N+](=O)[O-])c1)C2	1.8	-6.1	-1.9	1.6	-18.8
Cn1cccc1/C=C(/C#N)c1ccc(F)cc1	1.7	7.5	-3.7	4.6	35.1
O=C(O)c1cc(-c2ccc(Cl)cc2)n(-c2ccccc2)n1	-4.1	-1.5	4.2	4.1	-5.6
Cc1cc(C)c(Nc2cc(S(=O)(=O)O)c(N)c3c2C(=O)c2ccccc2C3=O)c(C)c1	56.1*[fluorescence artefact?]	7.3	58.9*	0.6	73.0*[fluorescence artefact?]
CN(C)/C=N/S(=O)(=O)c1ccc(Cl)c(Cl)c1	8.2	-2.3	-2.2	1.9	3.7
CCOC(=O)COc1cc(-n2c(=S)[nH]c3cc(OC)c(OC)cc3c2=O)c(Cl)cc1Cl	0.8	-10.1	37.4*	-0.6	-13.0
CCCC12CN3CCN(CC(C3)/C1=N\NC(=O)Nc1ccccc1)C2	-5.3	-6.3	-20.6	10.0*	-21.8
CC(=O)OCc1c(C(F)(F)F)nn(C)c1SCc1ccc(Cl)cc1	0.1	0.7	-4.2	-0.1	140.5*[fluorescence artefact?]
